Source: ChEMBL document CHEMBL1121479, “Simple beta-lactam compounds derived from 6-aminopenicillanic acid” (1980)
Values after ≈ are worked out from the molar mass of the structure shown. Each block holds one molecule with its values, some of them ahead of it.

What was measured:
Pseudomonas aeruginosa [1] = test: Evaluated for the minimum inhibitory concentration (MIC) which inhibits the growth of Pseudomonas aeruginosa ATCC 9721 (gram-negative); assay type: functional
Procedure, shortened: (§1)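 Agar dilution on trypticase soy agar plates holding sample or standard at 0 to 200 μg/mL agar. Solutions were made and diluted in Me₂SO or water. Each plate was inoculated twice with every organism using a Steers replicator and incubated 18 h at 37 °C. MIC was taken as the lowest level that inhibited growth.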

Staphylococcus aureus [2] = test: Evaluated for the minimum inhibitory concentration (MIC) which inhibits the growth of Staphylococcus aureus ATCC 25923 (gram-positive); assay type: functional; procedure, shortened: as §1
Escherichia coli [3] = test: Evaluated for the minimum inhibitory concentration (MIC) which inhibits the growth of Escherichia coli ATCC 25922 (gram-negative); assay type: functional; procedure, shortened: as §1
Micrococcus luteus [4] = test: Evaluated for the minimum inhibitory concentration (MIC) which inhibits the growth of Sarcina lutea ATCC 9341 (gram-positive); assay type: functional; procedure, shortened: as §1
[5] = system: Staphylococcus epidermidis; test: Evaluated for the minimum inhibitory concentration (MIC) which inhibits the growth of Staphylococcus epidermidis ATCC 14990 (gram-positive); assay type: functional; procedure, shortened: as §1
Serratia marcescens [6] = test: Evaluated for the minimum inhibitory concentration (MIC) which inhibits the growth of Serratia marcescens MIT B-43 (gram-negative); assay type: functional; procedure, shortened: as §1
Klebsiella pneumoniae [7] = test: Evaluated for the minimum inhibitory concentration (MIC) which inhibits the growth of Klebsiella pneumoniae ATCC 27736 (gram-negative); assay type: functional; procedure, shortened: as §1
Streptococcus pyogenes [8] = test: Evaluated for the minimum inhibitory concentration (MIC) which inhibits the growth of Streptococcus pyogenes ATCC 10389 (gram-positive); assay type: functional; procedure, shortened: as §1
Proteus vulgaris [9] = test: Evaluated for the minimum inhibitory concentration (MIC) which inhibits the growth of Proteus vulgaris ATCC 6380 (gram-negative); assay type: functional; procedure, shortened: as §1
Enterobacter cloacae [10] = test: Evaluated for the minimum inhibitory concentration (MIC) which inhibits the growth of Enterobacter cloacae ATCC 13047 (gram-negative); assay type: functional; procedure, shortened: as §1
Bacillus subtilis [11] = test: Evaluated for the minimum inhibitory concentration (MIC) which inhibits the growth of Bacillus subtilis ATCC 6051 (gram-positive); assay type: functional; procedure, shortened: as §1
Proteus mirabilis [12] = test: Evaluated for the minimum inhibitory concentration (MIC) which inhibits the growth of Proteus mirabilis MIT B-52 (gram-negative); assay type: functional; procedure, shortened: as §1
Salmonella typhimurium [13] = test: Evaluated for the minimum inhibitory concentration (MIC) which inhibits the growth of Salmonella Typhimurium ATCC 13311 (gram-negative); assay type: functional, Salmonella enterica subsp. enterica serovar Typhimurium; conditions: Salmonella enterica; procedure, shortened: as §1
Shigella sonnei [14] = test: Evaluated for the minimum inhibitory concentration (MIC) which inhibits the growth of Shigella sonnei ATCC 11060 (gram-negative); assay type: functional; procedure, shortened: as §1
Escherichia coli [15] = test: Evaluated for the minimum inhibitory concentration (MIC) which inhibits the growth of Escherichia coli ATCC 25922; assay type: functional; procedure, shortened: as §1
Staphylococcus aureus [16] = test: Evaluated for the minimum inhibitory concentration (MIC) which inhibits the growth of Staphylococcus aureus ATCC 25923; assay type: functional; procedure, shortened: as §1
[17] = system: Staphylococcus epidermidis; test: Evaluated for the minimum inhibitory concentration (MIC) which inhibits the growth of Staphylococcus epidermidis ATCC 14990; assay type: functional; procedure, shortened: as §1
Shigella sonnei [18] = test: Evaluated for the minimum inhibitory concentration (MIC) which inhibits the growth of Shigella sonnei ATCC 11060; assay type: functional; procedure, shortened: as §1
Proteus vulgaris [19] = test: Evaluated for the minimum inhibitory concentration (MIC) which inhibits the growth of Proteus vulgaris ATCC 6380; assay type: functional; procedure, shortened: as §1
Micrococcus luteus [20] = test: Evaluated for the minimum inhibitory concentration (MIC) which inhibits the growth of Sarcina lutea ATCC 9341; assay type: functional; procedure, shortened: as §1
Klebsiella pneumoniae [21] = test: Evaluated for the minimum inhibitory concentration (MIC) which inhibits the growth of Klebsiella pneumoniae ATCC 27736; assay type: functional; procedure, shortened: as §1
Proteus mirabilis [22] = test: Evaluated for the minimum inhibitory concentration (MIC) which inhibits the growth of Proteus mirabilis MIT B-52; assay type: functional; procedure, shortened: as §1
Streptococcus pyogenes [23] = test: Evaluated for the minimum inhibitory concentration (MIC) which inhibits the growth of Streptococcus pyogenes ATCC 10389; assay type: functional; procedure, shortened: as §1
Bacillus subtilis [24] = test: Evaluated for the minimum inhibitory concentration (MIC) which inhibits the growth of Bacillus subtilis ATCC 6051; assay type: functional; procedure, shortened: as §1
Salmonella typhimurium [25] = test: Evaluated for the minimum inhibitory concentration (MIC) which inhibits the growth of; assay type: functional, salmonella typhimurium a; conditions: Salmonella enterica; procedure, shortened: as §1
Pseudomonas aeruginosa [26] = test: Evaluated for the minimum inhibitory concentration (MIC) which inhibits the growth of Pseudomonas aeruginosa ATCC 9721.; assay type: functional; procedure, shortened: as §1
Enterobacter cloacae [27] = test: Evaluated for the minimum inhibitory concentration (MIC) which inhibits the growth of Enterobacter cloacae ATCC 13047; assay type: functional; procedure, shortened: as §1
Serratia marcescens [28] = test: Evaluated for the minimum inhibitory concentration (MIC) which inhibits the growth of Serratia marcescens MIT B-43; assay type: functional; procedure, shortened: as §1

MIC (Pseudomonas aeruginosa [1]): > 100 µg/mL
MIC (Staphylococcus aureus [2]): > 100 µg/mL
MIC (Escherichia coli [3]): > 100 µg/mL
MIC (Micrococcus luteus [4]): > 100 µg/mL
MIC [5]: > 100 µg/mL
MIC (Serratia marcescens [6]): > 100 µg/mL
MIC (Klebsiella pneumoniae [7]): > 100 µg/mL
MIC (Streptococcus pyogenes [8]): > 100 µg/mL
MIC (Proteus vulgaris [9]): > 100 µg/mL
MIC (Enterobacter cloacae [10]): > 100 µg/mL
MIC (Bacillus subtilis [11]): 25 µg/mL (≈ 144 µM)
MIC (Proteus mirabilis [12]): > 100 µg/mL
MIC (Salmonella typhimurium [13]): > 100 µg/mL
MIC (Shigella sonnei [14]): > 100 µg/mL
SMILES: CC1(C)SC2CC(=O)N2C1O (stereo not drawn)

MIC (Escherichia coli [15]): > 100 µg/mL
MIC (Staphylococcus aureus [16]): > 100 µg/mL
MIC [17]: > 100 µg/mL
MIC (Shigella sonnei [18]): > 100 µg/mL
MIC (Proteus vulgaris [19]): > 100 µg/mL
MIC (Micrococcus luteus [20]): > 100 µg/mL
MIC (Klebsiella pneumoniae [21]): > 100 µg/mL
MIC (Proteus mirabilis [22]): > 100 µg/mL
MIC (Streptococcus pyogenes [23]): > 100 µg/mL
MIC (Bacillus subtilis [24]): 100 µg/mL (≈ 571 µM)
MIC (Salmonella typhimurium [25]): > 100 µg/mL
MIC (Pseudomonas aeruginosa [26]): > 100 µg/mL
MIC (Enterobacter cloacae [27]): > 100 µg/mL
MIC (Serratia marcescens [28]): > 100 µg/mL
SMILES: CC(C)(CO)SC1CC(=O)N1 (stereo not drawn)
